Experimental data pooled from the literature.
Compare with care: the assays were run in different laboratories.
CDK14: Cyclin-dependent kinase 14 (CDK14, Homo sapiens, UniProt O94921)
CDK14 with cyclin Y: Cyclin-dependent kinase 14, with cyclin Y (CDK14, Homo sapiens, UniProt O94921)

Structure (SMILES)	target	assay	conditions	endpoint	result
CCCCC(=O)Nc1ccc(-c2ccc3ncn(CCC)c(=O)c3c2)cn1	CDK14	binding, competition with immobilised ligand	0.5 µM	remaining binding	100%
COc1ccc2oc(-c3ccc4nc(N)oc4c3)c/c(=N\c3ccccc3NC(=O)CCN)c2c1	CDK14 with cyclin Y	binding	1 µM	remaining binding	100%
C1=C/COCc2cc(ccc2OCCN2CCCC2)Nc2nccc(n2)-c2cccc(c2)COC/1	CDK14	cell-free assay	0.1 µM	remaining signal	87%
CC#CC(=O)N1CCC[C@H]1c1nc(-c2ccc(C(=O)Nc3ccccn3)cc2)c2c(N)nccn12	CDK14	enzyme activity, inhibitor	1 µM	inhibition	4%
CN1CCN(C(=O)c2ccc(NC(=O)Nc3ccc(N(C)c4ccnc(Nc5ccc(CS(C)(=O)=O)cc5)n4)cc3)cc2)CC1	CDK14	binding, competition with immobilised ligand	1 µM	remaining binding	81%
CO[C@@H]1[C@H](N(C)C(=O)c2ccccc2)C[C@H]2O[C@]1(C)n1c3ccccc3c3c4c(c5c6ccccc6n2c5c31)C(=O)NC4	CDK14	enzyme activity, inhibitor	1 µM	inhibition	0%
Cc1ccc(NC(=O)c2ccnc(C(F)(F)F)c2)cc1-c1cc(OCCO)nc(N2CCOCC2)c1	CDK14	binding, competition with immobilised ligand	1 µM	remaining binding	100%
CC(C)S(=O)(=O)c1ccc2nccc(Nc3ccc4sc(C5CCCC5)nc4c3)c2c1	CDK14 with cyclin Y	enzyme activity, inhibitor	1 µM	activity vs control	110%
